Assay results pooled from the literature.
Sample: plasma

species	route	dose	setting	quantity	result	Structure (SMILES)
male Sprague-Dawley rat	oral	10 mg/kg		AUC	46.4 µg·h/mL	N#Cc1[nH]nnc1-c1cccc(OCc2cc(C(F)(F)F)ccc2C(F)(F)F)c1
Sprague-Dawley rat	intravenous	1 mg/kg		AUC	0.308 µg·h/mL	N#Cc1ccc(Nc2nc(N)cc(Oc3c(F)cc(-c4ccc(C#N)cc4)cc3F)n2)cc1
male Sprague-Dawley rat	oral	10 mg/kg		AUC	18.3 µg·h/mL	N#Cc1[nH]nnc1-c1csc(-c2ccc(Cl)cc2)n1
male Sprague-Dawley rat	intravenous	3 mg/kg		AUC(0-inf)	1.28 µg·h/mL	CCc1cc(C(=O)NC)c2nccc(N3CCc4c(cc(Cn5ccnc5)cc4-c4cn(C)nc4C(F)(F)F)C3=O)c2c1
Sprague-Dawley rat	intravenous	1 mg/kg		AUC	2400 nM·h	CCNC(=O)c1nc(-c2ccc3[nH]c(-c4nc(C)no4)cc3c2)c(C)[nH]1
rat	subcutaneous	20 nmol/kg		AUC	1980 nM·h	CC[C@H](C)[C@H](NC(=O)[C@H](Cc1ccccc1)NC(=O)[C@H](CCC(=O)O)NC(=O)[C@H](CCCNC(=N)N)NC(=O)[C@H](C)NC(=O)[C@H](C)NC(=O)[C@H](CCC(N)=O)NC(=O)[C@H](CCC(=O)O)NC(=O)[C@H](CCC(=O)O)NC(=O)[C@H](CC(C)C)NC(=O)[C@H](Cc1ccc(O)cc1)NC(=O)[C@H](CO)NC(=O)[C@H](CO)NC(=O)[C@@H](NC(=O)[C@H](CC(=O)O)NC(=O)[C@H](CO)NC(=O)[C@@H](NC(=O)[C@H](Cc1ccccc1)NC(=O)[C@@H](NC(=O)CNC(=O)[C@H](CCC(=O)O)NC(=O)[C@H](C)NC(=O)CCc1c[nH]cn1)[C@@H](C)O)[C@@H](C)O)C(C)C)C(=O)N[C@@H](C)C(=O)N[C@@H](Cc1c[nH]c2ccccc12)C(=O)N[C@@H](CC(C)C)C(=O)N[C@H](C(=O)N[C@@H](CCCNC(=N)N)C(=O)NCC(=O)N[C@@H](CCCNC(=N)N)C(=O)N[C@@H](CCCCNC(=O)COCCOCCNC(=O)COCCOCCNC(=O)CC[C@H](NC(=O)CCCCCCCCCCCCCCCCC(=O)O)C(=O)O)C(=O)O)C(C)C
male Wistar rat	oral	3 mg/kg		AUC(0-t)	0.908 µg·h/mL	C=CC(=O)N1CC2CC(n3nc(-c4ccc(C(=O)Nc5ccccn5)cc4)c4c(N)ncnc43)CC2C1 (centres unmarked)
male Sprague-Dawley rat	intravenous	0.5 mg/kg		AUC(0-inf)	0.0311 µg·h/mL	CCOC(=O)[C@@]12C[C@@H]1[C@@H](n1ccc3c(NC)nc(C#Cc4ccc(Cl)s4)nc31)[C@H](O)[C@@H]2O
Sprague-Dawley rat	oral	40 mg/kg		AUC	2.82 µg·h/mL	O=C1N(Cc2ccccc2Cl)c2ccccc2C12NN=C(c1ccccc1)S2 (centres unmarked)
female Fischer 344 rat	intravenous	12 mg/m²	single dose	AUC(0-inf)	0.403 µg·h/mL	COc1cc2c3c(n(CCCN4CCOCC4)c(=O)c2cc1OC)-c1cc2c(cc1C3=O)OCO2
Sprague-Dawley rat	intravenous	1 mg/kg		AUC	3000 nM·h	Cc1noc(-c2cc3cc(-c4nc(C(=O)NCc5ccncc5)[nH]c4C)ccc3[nH]2)n1
